Results from ChEMBL document CHEMBL1148788 (J Med Chem, 2007).
“And” between values parts separate entries of the source, which are not always exact repeats. Identical values can stand only once. The source made the active and inactive calls. No cut-off for these calls is given here.

Experiments:
tsA201 [1] = assay: Displacement of [3H]methyllycaconitine from chimeric alpha-7nAChR Y188A mutant/5-HT3A receptor in tsA201 cells; type: cell-based; settings: Homo sapiens
Summary of the method: (§1)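 tsA-201 cells transiently transfected with 4 µg WT or mutant α7/5-HT3A chimera and assayed 2 days later. Membranes washed twice at 50000g in 50 mM Tris-HCl pH 7.2. Incubated with 0.5 nM [3H]MLA and compound for 2.5 h at room temperature with shaking; nonspecific binding with 5 mM (S)-nicotine. PEI-soaked GF/C filtration, scintillation counting. Ki derived; duplicate, 3–7 experiments.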

tsA201 [2] = assay: Displacement of [3H]methyllycaconitine from chimeric alpha-7nAChR W55A/Y195A mutant /5HT3A receptor in tsA201 cells; type: cell-based; settings: Homo sapiens; summary of the method: as §1
[3] = Displacement of [3H]methyllycaconitine from chimeric alpha-7nAChR Y168A mutant/5HT3A receptor in tsA201 cells; type: cell-based, Homo sapiens; summary of the method: as §1
[4] = Displacement of [3H]methyllycaconitine from chimeric alpha-7nAChR N107A mutant/5HT3A receptor in tsA201 cells; type: cell-based, Homo sapiens; summary of the method: as §1
[5] = biological target: T1, Neuronal acetylcholine receptor subunit alpha-7 (Homo sapiens, UniProt P36544); assay: Displacement of [3H]methyllycaconitine from human alpha-7 in tsA201 cells coexpressed with 5HT3A receptor; type: cell-based
Target sequence in this assay (P36544 whole entry): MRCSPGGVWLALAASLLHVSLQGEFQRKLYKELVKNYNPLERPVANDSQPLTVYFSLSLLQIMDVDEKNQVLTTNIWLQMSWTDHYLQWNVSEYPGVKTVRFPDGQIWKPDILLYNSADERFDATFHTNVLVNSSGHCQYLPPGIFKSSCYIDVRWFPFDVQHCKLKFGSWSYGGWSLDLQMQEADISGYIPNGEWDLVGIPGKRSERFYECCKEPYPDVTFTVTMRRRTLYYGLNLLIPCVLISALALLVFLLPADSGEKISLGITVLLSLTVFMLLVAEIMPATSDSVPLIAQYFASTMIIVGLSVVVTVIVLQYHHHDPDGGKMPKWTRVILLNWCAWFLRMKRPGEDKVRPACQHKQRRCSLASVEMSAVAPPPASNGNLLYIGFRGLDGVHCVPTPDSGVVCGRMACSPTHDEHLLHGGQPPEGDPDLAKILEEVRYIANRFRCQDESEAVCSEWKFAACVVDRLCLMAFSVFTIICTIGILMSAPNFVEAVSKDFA

[6] = Displacement of [3H]methyllycaconitine from chimeric alpha7nAChR R79A mutant/5HT3A receptor R79A mutant in tsA201 cells; type: cell-based, Homo sapiens; summary of the method: as §1
[7] = Displacement of [3H]methyllycaconitine from chimeric alpha-7nAChR W55A mutant /5HT3A receptor in tsA201 cells; type: cell-based, Homo sapiens; summary of the method: as §1
[8] = Antagonist activity at human alpha-7 nAChR Y195A mutant coexpressed with human Ric3 in tsA201 cells by FMP assay; type: functional, cell-based
[9] = Displacement of [3H]methyllycaconitine from chimeric alpha-7nAChR D197A mutant/5HT3A receptor in tsA201 cells; type: cell-based, Homo sapiens; summary of the method: as §1
[10] = biological target: T1, Neuronal acetylcholine receptor subunit alpha-7; assay: Displacement of [3H]methyllycaconitine from chimeric alpha7nAChR/5HT3A in tsA201 cells; type: cell-based
Target sequence in this assay (P36544 23-502 limits assumed): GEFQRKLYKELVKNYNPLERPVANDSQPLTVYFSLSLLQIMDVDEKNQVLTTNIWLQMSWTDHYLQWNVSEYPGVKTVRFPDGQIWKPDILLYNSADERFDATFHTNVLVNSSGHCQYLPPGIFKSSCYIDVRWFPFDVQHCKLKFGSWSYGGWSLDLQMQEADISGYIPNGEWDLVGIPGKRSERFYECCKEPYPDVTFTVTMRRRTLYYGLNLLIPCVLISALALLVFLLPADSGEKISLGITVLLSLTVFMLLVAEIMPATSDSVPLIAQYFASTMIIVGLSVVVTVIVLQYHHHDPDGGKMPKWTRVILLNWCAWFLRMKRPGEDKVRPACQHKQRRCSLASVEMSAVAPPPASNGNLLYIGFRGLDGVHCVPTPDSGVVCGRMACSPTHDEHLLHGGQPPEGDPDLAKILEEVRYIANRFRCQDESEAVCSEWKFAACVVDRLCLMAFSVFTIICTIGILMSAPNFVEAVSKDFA

tsA201 [11] = assay: Displacement of [3H]methyllycaconitine from chimeric alpha-7nAChR W149A mutant/5HT3A receptor in tsA201 cells; type: cell-based; settings: Homo sapiens; summary of the method: as §1
[12] = Displacement of [3H]methyllycaconitine from chimeric alpha-7nAChR Y195F mutant/5HT3A receptor in tsA201 cells; type: cell-based, Homo sapiens; summary of the method: as §1
[13] = Antagonist activity at human alpha7nAChR Y93A mutant co-expressed with human Ric3 in tsA201 cells by FMP assay; type: functional, cell-based
[14] = biological target: T1, Neuronal acetylcholine receptor subunit alpha-7
Target sequence in this assay (P36544 whole entry): as the sequence (P36544 whole entry) above

tsA201 [15] = assay: Displacement of [3H]methyllycaconitine from chimeric alpha-7nAChR Y93A mutant/5HT3A receptor in tsA201 cells; type: cell-based; settings: Homo sapiens; summary of the method: as §1
[16] = Displacement of [3H]methyllycaconitine from chimeric alpha7nAChR Y195A mutant/5HT3A receptor in tsA201 cells; type: cell-based, Homo sapiens; summary of the method: as §1
[17] = Displacement of [3H]methyllycaconitine from chimeric alpha-7nAChR S148A mutant /5HT3A receptor in tsA201 cells; type: cell-based, Homo sapiens; summary of the method: as §1
[18] = Antagonist activity at human alpha7 nAChR W149Y mutant co-expressed with human Ric3 in tsA201 cells by FMP assay; type: functional, cell-based
[19] = biological target: T1, Neuronal acetylcholine receptor subunit alpha-7; assay: Antagonist activity at human alpha-7 nAChR in tsA201 cells coexpressed with Ric3 by FMP assay; type: functional, cell-based
Target sequence in this assay (P36544 whole entry): as above

[20] = Antagonist activity at human alpha-7 nAChR Y188A mutant coexpressed with human Ric3 in tsA201 cells by FMP assay; type: functional, cell-based
[21] = Displacement of [3H]methyllycaconitine from chimeric alpha7nAChR W55Y mutant/5HT3A receptor in tsA201 cells; type: cell-based, Homo sapiens; summary of the method: as §1
[22] = biological target: T1, Neuronal acetylcholine receptor subunit alpha-7; assay: Displacement of [3H]methyllycaconitine from alpha7 nAChR in tsA201 cells co-expressed with Ric3; type: cell-based
Target sequence in this assay (P36544 whole entry): as above

[23] = Displacement of [3H]methyllycaconitine from chimeric alpha-7nAChR K145R mutant /5HT3A receptor in tsA201 cells; type: cell-based, Homo sapiens; summary of the method: as §1
[24] = Displacement of [3H]methyllycaconitine from chimeric alpha7nAChR K145A mutant/5HT3A receptor in tsA201 cells; type: cell-based, Homo sapiens; summary of the method: as §1
tsA201 [25] = assay: Displacement of [3H]methyllycaconitine from chimeric alpha-7nAChR W149Y mutant/5HT3A receptor W149Y mutant in tsA201 cells; type: cell-based; settings: Homo sapiens; summary of the method: as §1
[26] = Displacement of [3H]methyllycaconitine from chimeric alpha-7nAChR S150A mutant/5HT3A receptor in tsA201 cells; type: cell-based, Homo sapiens; summary of the method: as §1
[27] = biological target: T2, Neuronal acetylcholine receptor; alpha3/beta4 (Rattus norvegicus, UniProt P04757+P12392); assay: Antagonist activity at rat alpha3beta4 nAChR expressed in HEK293 cells by FMP assay; type: functional, cell-based, Homo sapiens
T2 sequence (P04757 whole entry): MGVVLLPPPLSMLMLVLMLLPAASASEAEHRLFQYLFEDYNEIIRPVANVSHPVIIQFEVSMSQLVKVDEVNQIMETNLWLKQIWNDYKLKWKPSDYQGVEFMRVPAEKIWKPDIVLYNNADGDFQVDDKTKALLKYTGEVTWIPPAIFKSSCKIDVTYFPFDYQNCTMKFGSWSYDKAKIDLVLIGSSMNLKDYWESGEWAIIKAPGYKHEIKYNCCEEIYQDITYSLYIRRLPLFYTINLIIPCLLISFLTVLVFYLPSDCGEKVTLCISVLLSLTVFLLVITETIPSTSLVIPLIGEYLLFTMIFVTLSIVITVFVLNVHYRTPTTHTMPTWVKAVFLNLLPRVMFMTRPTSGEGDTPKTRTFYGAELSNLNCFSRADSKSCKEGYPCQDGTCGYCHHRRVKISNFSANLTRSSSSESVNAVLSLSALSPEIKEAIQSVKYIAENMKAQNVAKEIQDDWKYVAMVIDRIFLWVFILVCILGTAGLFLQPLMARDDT
T2 sequence (P12392 whole entry): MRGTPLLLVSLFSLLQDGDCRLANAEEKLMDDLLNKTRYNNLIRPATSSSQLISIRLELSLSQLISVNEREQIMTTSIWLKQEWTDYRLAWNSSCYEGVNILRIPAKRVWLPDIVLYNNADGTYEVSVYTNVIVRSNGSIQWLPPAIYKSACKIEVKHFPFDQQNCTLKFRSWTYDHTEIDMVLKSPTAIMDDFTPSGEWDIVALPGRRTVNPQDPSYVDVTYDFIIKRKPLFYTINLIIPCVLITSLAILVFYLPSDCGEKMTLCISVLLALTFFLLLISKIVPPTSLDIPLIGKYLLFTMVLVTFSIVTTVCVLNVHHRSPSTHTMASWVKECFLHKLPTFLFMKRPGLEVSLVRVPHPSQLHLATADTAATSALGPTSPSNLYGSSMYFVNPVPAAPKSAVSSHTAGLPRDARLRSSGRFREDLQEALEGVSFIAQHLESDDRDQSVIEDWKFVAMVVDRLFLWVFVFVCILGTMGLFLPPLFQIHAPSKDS

[28] = biological target: T3, 5-hydroxytryptamine receptor 3A (Homo sapiens, UniProt P46098); assay: Displacement of [3H]GR65630 from human 5HT3A receptor in HEK293 cells; type: cell-based
T3 sequence (P46098 whole entry): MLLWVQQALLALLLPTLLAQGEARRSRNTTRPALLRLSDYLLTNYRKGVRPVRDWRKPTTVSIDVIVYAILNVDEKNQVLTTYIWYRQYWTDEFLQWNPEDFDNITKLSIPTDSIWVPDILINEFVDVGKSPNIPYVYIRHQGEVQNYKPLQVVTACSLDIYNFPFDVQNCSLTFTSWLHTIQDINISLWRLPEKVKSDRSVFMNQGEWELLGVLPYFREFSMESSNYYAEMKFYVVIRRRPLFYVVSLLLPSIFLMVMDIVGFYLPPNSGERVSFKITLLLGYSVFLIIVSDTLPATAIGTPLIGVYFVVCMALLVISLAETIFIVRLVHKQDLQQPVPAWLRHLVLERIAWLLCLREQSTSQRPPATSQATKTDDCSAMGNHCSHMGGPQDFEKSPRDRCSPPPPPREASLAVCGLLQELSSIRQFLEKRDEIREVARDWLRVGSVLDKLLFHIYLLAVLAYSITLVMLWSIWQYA

[29] = biological target: Neuronal acetylcholine receptor; alpha4/beta2 (Rattus norvegicus, UniProt P09483+P12390); assay: Displacement of [3H]epibatidine from rat recombinant alpha-4-beta-2 nAChR in HEK293 cell line; type: cell-based
Sequence of Neuronal acetylcholine receptor; alpha4/beta2 (P09483 whole entry): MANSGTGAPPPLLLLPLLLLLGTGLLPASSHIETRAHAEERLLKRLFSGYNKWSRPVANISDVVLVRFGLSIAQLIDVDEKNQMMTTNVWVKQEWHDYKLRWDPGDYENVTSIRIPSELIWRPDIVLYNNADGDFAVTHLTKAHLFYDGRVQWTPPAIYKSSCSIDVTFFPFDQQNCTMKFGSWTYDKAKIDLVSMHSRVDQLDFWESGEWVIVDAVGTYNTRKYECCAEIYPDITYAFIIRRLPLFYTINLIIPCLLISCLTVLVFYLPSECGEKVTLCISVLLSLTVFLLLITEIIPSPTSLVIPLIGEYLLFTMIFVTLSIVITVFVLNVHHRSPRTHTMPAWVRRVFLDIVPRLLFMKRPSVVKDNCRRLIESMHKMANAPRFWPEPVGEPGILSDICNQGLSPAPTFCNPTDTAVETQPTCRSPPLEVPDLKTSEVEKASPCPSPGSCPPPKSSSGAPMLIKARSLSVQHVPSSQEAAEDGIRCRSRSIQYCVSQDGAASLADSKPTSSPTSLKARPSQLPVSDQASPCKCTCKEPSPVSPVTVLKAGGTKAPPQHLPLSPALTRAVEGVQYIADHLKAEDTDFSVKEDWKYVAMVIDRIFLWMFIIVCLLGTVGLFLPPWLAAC
Sequence of Neuronal acetylcholine receptor; alpha4/beta2 (P12390 whole entry): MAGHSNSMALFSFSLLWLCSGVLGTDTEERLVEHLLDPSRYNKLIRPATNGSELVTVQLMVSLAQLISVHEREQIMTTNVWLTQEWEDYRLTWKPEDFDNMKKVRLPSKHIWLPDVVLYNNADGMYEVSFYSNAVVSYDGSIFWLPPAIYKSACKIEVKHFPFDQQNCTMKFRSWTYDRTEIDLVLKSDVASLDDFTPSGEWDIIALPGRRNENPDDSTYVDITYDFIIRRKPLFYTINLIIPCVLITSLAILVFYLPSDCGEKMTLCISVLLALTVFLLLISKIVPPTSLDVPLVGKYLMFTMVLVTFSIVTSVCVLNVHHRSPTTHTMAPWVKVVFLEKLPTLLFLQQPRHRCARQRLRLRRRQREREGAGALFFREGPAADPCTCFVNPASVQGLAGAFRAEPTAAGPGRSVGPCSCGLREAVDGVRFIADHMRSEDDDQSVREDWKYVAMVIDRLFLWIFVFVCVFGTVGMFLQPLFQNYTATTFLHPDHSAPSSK

[30] = biological target: T4, Glycine receptor subunit alpha-1 (Homo sapiens, UniProt P23415); assay: Antagonist activity at human glycine alpha-1 receptor in HEK293 cells by FMP assay; type: functional, cell-based
T4 sequence (P23415 whole entry): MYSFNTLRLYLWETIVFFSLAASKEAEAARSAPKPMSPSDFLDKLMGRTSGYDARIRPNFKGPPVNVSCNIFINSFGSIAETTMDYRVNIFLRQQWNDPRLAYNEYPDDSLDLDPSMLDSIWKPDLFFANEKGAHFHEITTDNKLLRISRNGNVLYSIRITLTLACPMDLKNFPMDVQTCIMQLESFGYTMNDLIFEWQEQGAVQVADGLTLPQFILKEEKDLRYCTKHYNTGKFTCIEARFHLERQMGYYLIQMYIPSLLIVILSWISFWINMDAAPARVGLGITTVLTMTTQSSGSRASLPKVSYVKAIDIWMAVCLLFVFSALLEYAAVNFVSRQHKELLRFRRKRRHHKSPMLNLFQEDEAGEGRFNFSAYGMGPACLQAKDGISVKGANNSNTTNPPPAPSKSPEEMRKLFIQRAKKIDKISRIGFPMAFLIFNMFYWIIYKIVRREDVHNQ

[31] = biological target: Neuronal acetylcholine receptor; alpha4/beta4 (Rattus norvegicus, UniProt P09483+P12392); assay: Displacement of [3H]epibatidine from recombinant rat alpha-4-beta-4 nAChr in HEK293 cell line; type: cell-based
Sequence of Neuronal acetylcholine receptor; alpha4/beta4 (P09483 whole entry): as the sequence (P09483 whole entry) above
Sequence of Neuronal acetylcholine receptor; alpha4/beta4 (P12392 whole entry): as the sequence (P12392 whole entry) above

[32] = biological target: T3, 5-hydroxytryptamine receptor 3A; assay: Antagonist activity at human 5HT3A receptor expressed in HEK293 cells by FMP assay; type: functional, cell-based
[33] = biological target: T2, Neuronal acetylcholine receptor; alpha3/beta4; assay: Displacement of [3H]epibatidine from recombinant rat alpha-3-beta-4 nAChr in HEK293 cell line; type: cell-based
cells = type: functional, cell-based; settings: Homo sapiens, HEK293

## CCN1C[C@]2(COC(=O)c3ccccc3N3C(=O)C[C@H](C)C3=O)CC[C@H](OC)[C@@]34[C@@H]5C[C@H]6[C@H](OC)[C@@H]5[C@](O)(C[C@@H]6OC)[C@](O)([C@@H](OC)[C@H]23)[C@@H]14 [METHYLLYCACONITINE]
tsA201 [1]
  Activity: inactive
tsA201 [2]
  Activity: inactive
[3]
  Ki: 1.9 nM
  pKi: 8.71
[4]
  Ki: 3.2 nM
  pKi: 8.42
[5]; read-out: Ki
  Ki: 1.1 nM
[5]; read-out: pKi (converted)
  Ki: 1 nM
[6]
  Ki: 3.5 nM
  pKi: 8.45
[7]
  Ki: 24 nM
  pKi: 7.62
[8]; read-out: IC50
  IC50: 320 nM
[8]; read-out: pIC50 (converted)
  IC50: 324 nM
[9]
  Ki: 5.5 nM
  pKi: 8.26
[10]
  Ki: 1.6 nM
  pKi: 8.79
tsA201 [11]
  Activity: inactive
[12]
  Ki: 1.7 nM
  pKi: 8.78
[13]; read-out: IC50
  IC50: 10000 nM
[13]; read-out: pIC50 (converted)
  IC50: 31600 nM
[14]
  IC50: 8.3 nM and 8.32 nM
tsA201 [15]
  Activity: inactive
[16]
  Ki: 13 nM
  pKi: 7.89
[17]
  Ki: 2.5 nM
  pKi: 8.6
[18]; read-out: IC50
  IC50: 89 nM
[18]; read-out: pIC50 (converted)
  IC50: 10000 nM
[19]; read-out: IC50
  IC50: 8.3 nM
[19]; read-out: pIC50 (converted)
  IC50: 8.32 nM
[20]; read-out: IC50
  IC50: 1800 nM
[20]; read-out: pIC50 (converted)
  IC50: 1820 nM
[21]
  Ki: 4.5 nM
  pKi: 8.35
[22]; read-out: Ki
  Ki: 6.1 nM
[22]; read-out: pKi (converted)
  Ki: 6.31 nM
[23]
  Ki: 4.3 nM
  pKi: 8.37
[24]
  Ki: 3.9 nM
  pKi: 8.41
tsA201 [25]
  Activity: inactive
[26]
  Ki: 3.5 nM
  pKi: 8.45

## C[N+](C)(C)Cc1c2n(c3ccccc13)Cc1c(C[N+](C)(C)C)c3ccccc3n1C2.[I-].[I-]
tsA201 [1]
  Activity: inactive
[27]; hek293
  pIC50: < 4
[27]; read-out: IC50
  IC50: > 100000 nM
tsA201 [2]
  Activity: inactive
[3]
  Ki: 5100 nM
  pKi: 5.29
[28]
  Ki: > 100000 nM
[28]; hek293
  pKi: < 4
[4]
  Ki: 15000 nM
  pKi: 4.82
[5]; read-out: Ki
  Ki: 2400 nM
[5]; read-out: pKi (converted)
  Ki: 2510 nM
[6]
  Ki: 7600 nM
  pKi: 5.12
[7]
  Ki: 1100 nM
  pKi: 5.94
[29]
  Ki: > 100000 nM
[29]; read-out: Ki
  Ki: > 100000 nM
[9]
  Ki: 6300 nM
  pKi: 5.2
[30]
  IC50: > 100000 nM
[30]; hek293
  pIC50: < 4
[31]
  Ki: > 100000 nM
[31]; hek293
  pKi: < 4
[10]
  Ki: 4420 nM
  pKi: 5.35
[32]; hek293
  pIC50: < 4
[32]; read-out: IC50
  IC50: > 100000 nM
tsA201 [11]
  Activity: inactive
[12]
  Ki: 8300 nM
  pKi: 5.08
tsA201 [15]
  Activity: inactive
[33]
  Ki: > 100000 nM
[33]; hek293
  pKi: < 4
[16]
  Ki: 22000 nM
  pKi: 4.66
cells; read-out: IC50
  IC50: > 100000 nM
cells; read-out: pIC50 (converted)
  IC50: > 100000 nM
[17]
  Ki: 430 nM
  pKi: 6.37
[19]; read-out: IC50
  IC50: 30000 nM
[19]; read-out: pIC50 (converted)
  IC50: 100000 nM
[21]
  Ki: 2400 nM
  pKi: 5.61
[22]; read-out: Ki
  Ki: 1300 nM
[22]; read-out: pKi (converted)
  Ki: 1260 nM
[23]
  Ki: 5200 nM
  pKi: 5.28
[24]
  Ki: 7200 nM
  pKi: 5.14
tsA201 [25]
  Activity: inactive
[26]
  Ki: 6000 nM
  pKi: 5.22
